*1 amine or outer side, *2 acyl side, *3 side chain or, on linkers, in order; H or OH if unused. Where a SMILES comes first, the peptide text is derived from it. Bridges are numbered along the chain shown (N, C = ends). [ ]: non-standard residue; d: D form. The star is where a group is joined. oXylylene = c1ccc(C[*:2])c(C[*:1])c1; Pent4ynoyl = C#CCCC(=O)*
Columns and labels:
[1] = Solubility as observed by the authors; type: physicochemical
[2] = test system: HeLa-Htt103Q cells; assay: Htt103Q aggregate assay, cellular model of Huntington's disease; type: cell-based; conditions: HeLa cells expressing CFP-htt103Q, 20 μM peptide, aggregates <1 μm
Outline: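 HeLa cells expressing CFP-Htt103Q were treated with peptide, then fixed in 2% PFA in PBS. An observer blinded to condition counted CFP-positive aggregates <1 μm by fluorescence microscopy. Scores were the percentage of cells carrying small aggregates and the number of small aggregates per cell.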

[3] = test system: HeLa cells stably expressing GFP-LC3; assay: GFP-LC3 puncta assay of autophagic flux, with and without bafilomycin A1; type: cell-based
Outline: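 HeLa cells stably expressing GFP-LC3 were given peptide for 2 h in serum-free Opti-MEM acidified with 0.15% (v/v) 6 N HCl, with or without bafilomycin A1. Cells were fixed in 2% PFA in PBS and GFP-LC3 puncta per cell were counted by fluorescence microscopy, with ≥100 cells per sample. Triplicate samples, mean ± SEM, t test versus DMSO; ≥3 independent experiments.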

solubility compared with DD5-o ([1]; medium not stated, N-terminal tag attached to DD5-o) | Molecule | solubility in water ([1]; judged for 2D-NMR experiments) | number of small htt103Q aggregates observed per cell [2] | percentage of cells that have small htt103Q aggregates [2] | extent of autophagy induction relative to Tat-Beclin 1 (GFP-LC3 puncta) ([3]; 10 μM peptide, 2 h) | change in GFP-LC3 puncta upon cotreatment with Baf A1 ([3]; peptide 2 h plus bafilomycin A1)
equally soluble as DD5-o | (HT)-VcNAcFHIWH (sidechain bridge or staple) [HT-DD5-o] |  |  |  |  | 
 | C#CCCC(=O)N[C@H](C(=O)N[C@@H]1CSCc2ccccc2CSC[C@H](C(=O)N[C@@H](Cc2ccccc2)C(=O)N[C@@H](Cc2c[nH]cn2)C(=O)N[C@H](C(=O)N[C@@H](Cc2c[nH]c3ccccc23)C(=O)N[C@@H](Cc2c[nH]cn2)C(N)=O)[C@@H](C)CC)NC(=O)[C@H](C)NC(=O)[C@H](CC(N)=O)NC1=O)C(C)C [DD5-o] (Pent4ynoyl-V[dC]NA[dC]FHIWH-NH2; linker 2-5 via oXylylene) | not soluble enough in water for 2D-NMR experiments | significant decrease | significant decrease | slightly less activity than Tat-Beclin 1 | further increase in GFP-LC3 puncta
